The Ki is a dissociation constant, usually derived from enzyme kinetics or from competition with a known ligand. A high value points to lower affinity.

Each structure is given as a SMILES string.

Consider nine molecules from article PMC3224645 (Purinergic Signalling, 2011).

In one data set the test system is LNCaP cells. Put plainly: LNCaP proliferation with IPA in the presence of A3R antagonist MRS1523. It counts as cell-based, human.
Data set [1] addresses T1, hA3R (Homo sapiens, UniProt P0DMS8).
T1 sequence (P0DMS8 1-318): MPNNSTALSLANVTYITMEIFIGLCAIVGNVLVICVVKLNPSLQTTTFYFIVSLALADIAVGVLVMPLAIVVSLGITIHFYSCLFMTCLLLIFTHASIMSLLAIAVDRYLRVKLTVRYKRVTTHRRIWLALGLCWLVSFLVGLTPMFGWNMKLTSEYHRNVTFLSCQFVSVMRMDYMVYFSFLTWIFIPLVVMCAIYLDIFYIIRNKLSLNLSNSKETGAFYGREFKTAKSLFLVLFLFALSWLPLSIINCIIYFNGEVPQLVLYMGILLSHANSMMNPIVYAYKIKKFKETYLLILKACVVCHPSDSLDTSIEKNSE
The following applies: cited from earlier work.

Another data set relates to MOLT-4. The settings on record: 30 μM, in the presence of MRS1523 (10 μM) or MRS1220 (5 μM); cited from earlier work.
Data set [2] deals with LNCaP (human prostate carcinoma) cells. The data set can be described thus: [3H]-thymidine incorporation proliferation assay, LNCaP. It counts as cell-based. The settings on record: for effect on LNCaP proliferation: 24 h. An outline of the steps: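 LNCaP cells were kept in RPMI 1640 with 10% FBS, then serum-starved for 18 h and assayed as monolayers in RPMI with 1% FBS at 1.5 × 10^4 cells/ml. […] Assays ran 24 h, or 48 h for experiments with EHNA (10 μM). [3H]-thymidine (1 μCi) was added for the last 18 h, then cells were harvested and counted. Three experiments in triplicate.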
For orientation: Dividing cells build labelled thymidine or BrdU into new DNA.

For data set [3], the system named is breast cancer cell lines lacking A3R mRNA. The following applies: concentrations between 10 and 100 μM (500 μM for adenosine); cited from earlier work.
A further data set has as its system HL-60. The settings on record: 30 μM, in the presence of MRS1523 (10 μM) or MRS1220 (5 μM); cited from earlier work.
The test system of data set [4] is N1S1 (rat hepatocellular carcinoma) cells. The data set can be described thus: [3H]-thymidine incorporation proliferation assay, N1S1. The class given is cell-based. The method in brief:
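N1S1 rat hepatoma cells, not serum-starved, were assayed in growth medium (RPMI 1640, 10% FBS, 2 mM L-glutamine, penicillin/streptomycin) at 1.5 × 10^4 cells/ml. […] Assays ran 24 h, or 48 h for experiments with EHNA (10 μM). [3H]-thymidine (1 μCi) was pulsed for the last 18 h, then cells were harvested and scintillation-counted.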

Data set [5] concerns the target T1, hA3R. The data set can be described thus: cAMP accumulation assay. The class given is cell-based. (In general: Changes in cAMP serve as a functional read-out for many G protein-coupled receptors.)
In another data set the target is T2, rat A3R (Rattus norvegicus, UniProt P28647).
T2 sequence (P28647 1-320): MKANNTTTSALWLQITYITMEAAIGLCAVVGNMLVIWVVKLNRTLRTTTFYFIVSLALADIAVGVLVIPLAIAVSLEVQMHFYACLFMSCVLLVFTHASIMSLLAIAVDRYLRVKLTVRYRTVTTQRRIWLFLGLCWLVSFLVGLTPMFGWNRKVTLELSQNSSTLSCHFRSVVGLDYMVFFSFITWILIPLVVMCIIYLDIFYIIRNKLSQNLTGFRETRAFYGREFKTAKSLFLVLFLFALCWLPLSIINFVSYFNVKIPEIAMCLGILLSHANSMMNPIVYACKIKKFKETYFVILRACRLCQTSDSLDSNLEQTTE
The data set can be described thus: Radioligand binding, [125I]-AB-MECA displacement on RBL-2H3 cell membranes.

The conditions of data set [6]: in the first 4 h, mostly in metabolized form; cited from earlier work.
For data set [7] the following is noted: phase I clinical studies; cited from earlier work.

On to `CCCOC(=O)c1c(-c2ccccc2)nc(CC)c(C(=O)SCC)c1CCC` [MRS1523], for which the “blockade of the antiproliferative effect of IPA on LNCaP” value in the data set with LNCaP cells (IPA 1 μM, MRS1523 0.01–1 μM) is on record as “small, although still significant at higher concentrations”; in the data set on LNCaP cells (IPA 10 μM, MRS1523 0.01–1 μM) it was “no effect”; with LNCaP cells (MRS1523 0.1 and 1 μM, IPA 0.01 and 0.1 μM) it was “prevented the antiproliferative effect”. Moreover, the “affinity for the hA3R compared to IPA” value at hA3R [1] is recorded as “approximately sixfold higher”.
On to `CNC(=O)[C@H]1O[C@@H](n2cnc3c(NCc4cccc(I)c4)nc(Cl)nc32)[C@H](O)[C@@H]1O` [Cl-IB-MECA, 2-chloro-N ^6-(3-iodobenzyl)adenosine-5′-N-methylcarboxamide], for which, in the data set on MOLT-4, the “growth of MOLT-4” value was “inhibited growth”. Further, in data set [2] (0.01–10 μM), the “effect on LNCaP proliferation” value was “inhibited proliferation”. The “antiproliferative effect on breast cancer cell lines lacking A3R mRNA” value in data set [3] is “had antiproliferative effects”. In the data set with HL-60, the “growth of HL-60” value is on record as “inhibited growth”. In addition, the “effect on N1S1 proliferation” value in data set [4] (0.01–10 μM, 24 h) is “inhibited proliferation”.
As for `CCCCCC[C@@H]([C@@H](C)O)n1cnc2c(N)ncnc21` (racemic) [EHNA], the “basal growth inhibition of N1S1 cells” value in data set [4] (EHNA 10 μM alone, without adenosine) stood at 22%.
Take `Nc1nc(Cl)nc2c1ncn2[C@@H]1O[C@H](CO)[C@@H](O)[C@H]1O` [2-chloro-adenosine]: in data set [3], the “antiproliferative effect on breast cancer cell lines lacking A3R mRNA” value is “had antiproliferative effects”.
As to `COc1ccccc1NC(=O)Nc1nc(-c2cccnc2)nc2ccccc12` [VUF5574], on hA3R [5] (agonists 10 μM, VUF5574 1 μM or 10 μM), the “inhibition by the antagonist of cAMP modulation by adenosine, IPA and Cl-IB-MECA” value is “largely and significantly inhibited”.
As to `Nc1ncnc2c1ncn2[C@@H]1O[C@H](CO)[C@@H](O)[C@H]1O` [1a, Adenosine], the “effect of ADA on the agonist's inhibition of cAMP production” value at hA3R [5] (agonist 10 μM + ADA 0.8 IU/ml) is listed as “abolished the effect”. In addition, the “inhibition of forskolin-stimulated cAMP production” value on hA3R [5] (agonist at 10 μM) is reported as “inhibited cAMP production to a similar extent”. In data set [2] (25 μM), the “effect on LNCaP proliferation” value is “no effect”. Also, the “effect of EHNA on the adenosine effect in LNCaP” value in data set [2] (adenosine 25 μM + EHNA 10 μM, data not shown) is given as “did not increase the adenosine effect”. Also, the “antiproliferative effect on breast cancer cell lines lacking A3R mRNA” value in data set [3] is recorded as “had antiproliferative effects”. The “effect on N1S1 proliferation” value in [4] (25 μM) is “only a modest effect”. Further, the “effect on N1S1 proliferation in the presence of EHNA” value in data set [4] (adenosine 25 μM + EHNA 10 μM) is “almost full growth inhibition”.
Take `CC(C)=CCNc1ncnc2c1ncn2[C@@H]1O[C@H](CO)[C@@H](O)[C@H]1O` [1b, N^6-(2-isopentenyl)-adenosine]: on rat A3R, the Ki was 4.69 ± 0.2 µM. In addition, the “fraction excreted in urine” value in data set [6] is listed as “more than 50%”.
Consider `CNC(=O)[C@H]1O[C@@H](n2cnc3c(NCc4cccc(I)c4)ncnc32)[C@H](O)[C@@H]1O` [IB-MECA], for which the “antiproliferative effect on breast cancer cell lines lacking A3R mRNA” value in data set [3] was “had antiproliferative effects”. For the same molecule, the tolerability entry in data set [7] was “tolerated very well”.
As to `Nc1ncnc2c1ncn2[C@@H]1O[C@H](CO)C[C@H]1O` [3′-deoxyadenosine], the “antiproliferative effect on breast cancer cell lines lacking A3R mRNA” value in data set [3] is given as “had antiproliferative effects”.
